The source of these data is ChEMBL document CHEMBL1142348, “beta-N-Biaryl ether sulfonamide hydroxamates as potent gelatinase inhibitors: part 1. Design, synthesis, and lead identification” (Bioorg Med Chem Lett, 2008).

In brackets after ≈: the same amount, converted by molar mass. Where only a bound is given, the exact number is not on record here.

In data set [1] the target is T1, Matrix metalloproteinase-9 (Homo sapiens, UniProt P14780). Nature of the data set: Inhibition of catalytic domain MMP9. An outline of the steps:
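Peptide-cleavage FRET assay using MMP-1 and -9 catalytic domains or full-length MMP-2, each titrated to give linear velocity. Enzyme was preincubated with inhibitor for 1 h at room temperature in 50 mM Hepes pH 7.4, 10 mM CaCl2, 0.05% Brij-35, final DMSO 0.04%. Eu/QSY7-labelled peptide substrate was then added for 15 min at room temperature, and liberated Eu fluorescence was read.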

Data set [2] has as its target T2, 72 kDa type IV collagenase (Homo sapiens, UniProt P08253). Nature of the data set: Inhibition of full length MMP2.
Target sequence in this assay (P08253 whole entry): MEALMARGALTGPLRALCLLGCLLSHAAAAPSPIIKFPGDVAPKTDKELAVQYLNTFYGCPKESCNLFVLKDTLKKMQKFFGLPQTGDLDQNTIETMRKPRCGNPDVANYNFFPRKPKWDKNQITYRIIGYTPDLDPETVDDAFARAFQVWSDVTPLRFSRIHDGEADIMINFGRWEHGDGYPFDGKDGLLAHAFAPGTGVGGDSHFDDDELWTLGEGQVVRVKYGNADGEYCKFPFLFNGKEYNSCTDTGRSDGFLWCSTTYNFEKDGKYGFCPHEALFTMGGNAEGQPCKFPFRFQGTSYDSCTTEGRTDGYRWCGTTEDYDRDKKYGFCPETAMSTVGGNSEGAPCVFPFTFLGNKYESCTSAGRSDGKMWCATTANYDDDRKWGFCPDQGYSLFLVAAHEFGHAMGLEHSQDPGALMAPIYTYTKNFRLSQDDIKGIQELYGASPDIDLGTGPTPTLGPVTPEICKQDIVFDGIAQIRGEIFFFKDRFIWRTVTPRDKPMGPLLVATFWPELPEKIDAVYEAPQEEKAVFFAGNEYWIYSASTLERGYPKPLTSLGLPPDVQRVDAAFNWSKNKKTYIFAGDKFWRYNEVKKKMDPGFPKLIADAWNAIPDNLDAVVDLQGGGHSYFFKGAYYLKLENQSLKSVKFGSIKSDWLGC
Another data set addresses T3, Interstitial collagenase (Homo sapiens, UniProt P03956).
T3 sequence (P03956 whole entry): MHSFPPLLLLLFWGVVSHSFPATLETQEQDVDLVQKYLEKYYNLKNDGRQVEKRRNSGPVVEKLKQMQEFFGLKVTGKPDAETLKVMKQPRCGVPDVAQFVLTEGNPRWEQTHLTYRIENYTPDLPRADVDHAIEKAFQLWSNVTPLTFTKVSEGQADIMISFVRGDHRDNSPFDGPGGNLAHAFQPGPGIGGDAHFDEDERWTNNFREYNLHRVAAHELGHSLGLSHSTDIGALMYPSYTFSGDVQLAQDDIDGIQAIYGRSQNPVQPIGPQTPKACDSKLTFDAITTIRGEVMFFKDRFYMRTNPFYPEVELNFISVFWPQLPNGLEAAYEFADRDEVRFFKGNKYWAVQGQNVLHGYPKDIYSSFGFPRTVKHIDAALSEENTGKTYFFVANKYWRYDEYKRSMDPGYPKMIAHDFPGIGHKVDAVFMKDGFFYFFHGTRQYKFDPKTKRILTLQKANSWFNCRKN
Nature of the data set: Inhibition of catalytic domain MMP1.

Data set [3] can be described thus: Selectivity ratio, IC50 for full length MMP2 to IC50 for catalytic domain MMP9. Put shortly: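 Full-length MMP-2 and MMP-9 catalytic domain, each titrated for linear velocity, in 50 mM Hepes pH 7.4, 10 mM CaCl2, 0.05% Brij-35. Preincubated 1 h at room temperature with compound dilutions (final DMSO 0.04%). Eu/QSY7-quenched peptide substrate added for 15 min at room temperature; cleavage read as Eu fluorescence. Triplicate 16-point curves, nonlinear regression; ratio is MMP-2 IC50/MMP-9 IC50.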

Data set [4] concerns the target T2, 72 kDa type IV collagenase. Nature of the data set: Inhibition of full length MMP2 at 10 uM.
Target sequence in this assay (P08253 110-660 limits assumed): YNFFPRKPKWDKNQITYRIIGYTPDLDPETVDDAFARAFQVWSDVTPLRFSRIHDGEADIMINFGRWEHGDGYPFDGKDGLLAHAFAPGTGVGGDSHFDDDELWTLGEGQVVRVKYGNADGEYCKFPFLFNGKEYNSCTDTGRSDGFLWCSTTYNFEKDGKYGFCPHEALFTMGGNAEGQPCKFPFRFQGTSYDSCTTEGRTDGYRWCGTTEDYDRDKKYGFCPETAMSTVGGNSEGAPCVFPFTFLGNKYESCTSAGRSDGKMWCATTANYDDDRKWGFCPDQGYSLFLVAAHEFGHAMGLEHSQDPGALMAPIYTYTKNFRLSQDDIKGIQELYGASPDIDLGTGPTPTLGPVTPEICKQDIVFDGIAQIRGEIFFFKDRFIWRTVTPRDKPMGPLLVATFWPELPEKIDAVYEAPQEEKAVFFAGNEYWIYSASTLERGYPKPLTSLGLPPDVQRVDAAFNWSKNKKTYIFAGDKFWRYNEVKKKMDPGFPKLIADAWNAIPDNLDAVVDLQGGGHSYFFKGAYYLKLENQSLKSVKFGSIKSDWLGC
The target in data set [5] is T1, Matrix metalloproteinase-9. The data set is described as follows: Inhibition of MMP9 catalytic domain at 10 uM.
Data set [6] can be described thus: Volume of distribution in rat at steady state at 0.5 mg/kg, iv. Format: ADME, organism-based. Set-up: dose 0.5 mg/kg, route intravenous. Particulars: in vivo, read-out: Vdss. Put shortly:
(§1)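 Rats, n=4 per group, single intravenous dose of 0.5 mg/kg. Plasma Cmax was taken at t = 5 min. Apparent elimination half-life, AUC, steady-state volume of distribution and clearance were derived from the plasma profile. Values are means of the 4 animals.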

A short description of data set [7]: Solubility in water at pH 2. In kind it is physicochemical.
A short description of data set [8]: AUC in rat at 0.5 mg/kg, iv. In kind it is ADME, organism-based. Set-up: dose 0.5 mg/kg, route intravenous. Particulars: plasma. Put shortly:
as §1

Data set [9] can be described thus: Clearance in rat at 0.5 mg/kg, iv. Format: ADME, organism-based. Particulars: in vivo. Set-up: dose 0.5 mg/kg, route intravenous. Put shortly:
as §1

Data set [10] is described as follows: Half life in rat at 0.5 mg/kg, iv. In kind it is ADME, organism-based. On the set-up: dose 0.5 mg/kg, route intravenous. The note with it: in vivo. Put shortly: as §1
Data set [11] is described as follows: Solubility in water at pH 7. In kind it is physicochemical.
Data set [12] is described as follows: Cmax in rat at 0.5 mg/kg, iv. Set-up: dose 0.5 mg/kg, route intravenous. Particulars: in vivo. Format: ADME, organism-based. An outline of the steps:
as §1

The nature of data set [13]: Stability in rat liver microsomes.
Data set [14] can be described thus: Stability in human liver microsomes.

T1 sequence (P14780 whole entry, the tested form may be a part): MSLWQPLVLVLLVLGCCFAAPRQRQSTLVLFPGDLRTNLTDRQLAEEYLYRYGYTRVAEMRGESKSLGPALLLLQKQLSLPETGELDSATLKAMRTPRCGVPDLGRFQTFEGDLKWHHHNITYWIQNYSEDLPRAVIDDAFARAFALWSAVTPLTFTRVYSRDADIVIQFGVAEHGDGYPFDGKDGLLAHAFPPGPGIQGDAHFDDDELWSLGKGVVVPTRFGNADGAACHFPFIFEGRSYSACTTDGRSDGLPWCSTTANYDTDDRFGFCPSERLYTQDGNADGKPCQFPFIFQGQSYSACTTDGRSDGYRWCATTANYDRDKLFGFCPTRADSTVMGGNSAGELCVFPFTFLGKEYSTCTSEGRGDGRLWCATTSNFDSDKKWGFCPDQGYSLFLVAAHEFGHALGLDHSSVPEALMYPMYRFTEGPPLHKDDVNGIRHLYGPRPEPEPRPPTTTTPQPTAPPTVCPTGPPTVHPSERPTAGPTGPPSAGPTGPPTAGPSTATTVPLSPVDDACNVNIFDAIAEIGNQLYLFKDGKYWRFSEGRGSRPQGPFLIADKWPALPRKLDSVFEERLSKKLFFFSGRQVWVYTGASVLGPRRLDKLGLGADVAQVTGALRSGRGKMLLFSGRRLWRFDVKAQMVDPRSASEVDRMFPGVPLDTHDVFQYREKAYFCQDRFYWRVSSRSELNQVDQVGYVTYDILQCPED

As to `Cc1ccc(Oc2ccc(N(CCC(=O)NO)S(C)(=O)=O)cc2)cc1`, the IC50 was 0.0066 µM in [1], 0.061 µM in data set [2] and over 10 µM at Interstitial collagenase.
Regarding `Cc1ccc(C#Cc2ccc(N(C[C@H](O)C(=O)NO)S(C)(=O)=O)cc2)cc1`, the IC50 turned out to be 0.044 µM in data set [1] and 0.047 µM in data set [2]. For the same compound, the Ratio IC50 in data set [3] worked out at 1.1.
With `Cc1ccc(Oc2ccc(N(C[C@H](O)C(=O)O)S(C)(=O)=O)cc2)cc1`, the inhibition in [4] and in data set [5] was under 10% throughout.
As to `CCS(=O)(=O)N(C[C@H](O)C(=O)NO)c1ccc(Oc2ccc(C)cc2)cc1`, the IC50 in [1] is 0.028 µM; in [2], 0.142 µM. For the same compound, in data set [3], the Ratio IC50 was 5.1.
As to `CO[C@@H](CN(c1ccc(Oc2ccc(C)cc2)cc1)S(C)(=O)=O)C(=O)NO`, the half-maximal inhibitory concentration (IC50) in data set [1] was determined as 0.0038 µM; in data set [2], 0.036 µM.
The corresponding values for `CS(=O)(=O)N(C[C@H](O)C(=O)NO)c1ccc(S(=O)(=O)c2ccccc2)cc1` are over 10 µM and over 10 µM.
`CO[C@H](CN(c1ccc(Oc2ccc(C)cc2)cc1)S(C)(=O)=O)C(=O)NO` had a half-inhibitory concentration (IC50) in [1] of 0.013 µM.
Take `Cc1ccc(Oc2ccc(N(C[C@H](O)C(=O)NO)S(C)(=O)=O)cc2)cc1`: the Vd in data set [6] was determined as 1.4 L/kg. Besides, the results for the solubility in data set [7] and in data set [11] were under 5 µg/mL and 28 µg/mL (≈ 73.6 µM), respectively. The compound also showed an AUC in data set [8] of 180 ng·h/mL. The clearance in data set [9] was 47.5 mL/min/kg. Further, the half-life in [10] was 25.8 min. In data set [12], this compound registered a Cmax of 1300 nM.
On to `CC(C)C(=O)N(C[C@H](O)C(=O)NO)c1ccc(Oc2ccc(Cl)cc2)cc1`, for which the figures for the IC50 in [1] and in [2] were 0.242 µM and 0.286 µM, respectively.
In the case of `Cc1ccc(Oc2ccc(N(C[C@H](O)C(=O)NO)S(=O)(=O)Cc3ccccc3)cc2)cc1`, the Ratio IC50 in [3] amounted to 6.3.
As to `COc1ccc(C#Cc2ccc(N(C[C@H](O)C(=O)NO)S(C)(=O)=O)cc2)cc1`, the half-maximal inhibitory concentration (IC50) was 0.032 µM in data set [2] and over 10 µM at Interstitial collagenase. In addition, the Ratio IC50 in data set [3] was 0.4.
Take `CS(=O)(=O)N(C[C@H](O)C(=O)NO)c1ccc(Oc2ccc(Cl)cc2)cc1`: the Ratio IC50 in data set [3] stood at 7.4.
As for `Cc1ccc(Oc2ccc(N(C[C@H](O)C(=O)NO)S(=O)(=O)Cc3cccnc3)cc2)cc1`, the Ratio IC50 in data set [3] amounted to 5.8.
For the compound `Cc1ccc(Oc2ccc(N(C[C@H](O)C(=O)NO)S(=O)(=O)Cc3ccncc3)cc2)cc1`, the Ratio IC50 in [3] turned out to be 6.4.
As for `CS(=O)(=O)N(C[C@H](O)C(=O)NO)c1ccc(OCc2ccc(Cl)cc2)cc1`, the figures for the 50% inhibitory concentration (IC50) (in data set [1]; in [2]; against Interstitial collagenase) were 0.984 µM, 0.893 µM and over 10 µM, respectively. Also, the Ratio IC50 in data set [3] was 0.9.
For the compound `CS(=O)(=O)N(C[C@H](O)C(=O)NO)c1ccc(OCc2ccc(F)cc2)cc1`, the results for the IC50 (in data set [1]; in data set [2]; against Interstitial collagenase) were 4.82 µM, 2.32 µM and over 10 µM, respectively. The Ratio IC50 in data set [3] was 0.5.
As to `Cc1ccc(Oc2ccc(N(CC(=O)NO)S(C)(=O)=O)cc2)cc1`, the IC50 in data set [1] was 0.031 µM; in data set [2], 0.073 µM.
Turning to `Cc1ccc(Oc2ccc(N(C[C@@H](O)C(=O)NO)S(C)(=O)=O)cc2)cc1`, the concentration for half-maximal inhibition (IC50) in [1] amounted to 0.012 µM; in [2] it was 0.067 µM.
Turning to `CS(=O)(=O)N(C[C@H](O)C(=O)NO)c1ccc(Oc2ccccc2)cc1`, the IC50 in data set [1] turned out to be 0.039 µM; in data set [2], 0.247 µM. For the same compound, the Ratio IC50 in data set [3] was determined as 6.3.
As to `CS(=O)(=O)N(C[C@H](O)C(=O)NO)c1ccc(Oc2ccc(C(F)(F)F)cc2)cc1`, the Ratio IC50 in data set [3] turned out to be 9.9.
`CC(=O)N(C[C@H](O)C(=O)NO)c1ccc(Oc2ccc(Cl)cc2)cc1`: the IC50 in [1] turned out to be 0.933 µM; in data set [2], 1.26 µM.
Take `CCCS(=O)(=O)N(C[C@H](O)C(=O)NO)c1ccc(Oc2ccc(C)cc2)cc1`: the Ratio IC50 in data set [3] is 4.1.
On the same count and under the same terms, with `CS(=O)(=O)N(C[C@H](O)C(=O)NO)c1ccc(C#Cc2ccc(Cl)cc2)cc1` the figure was 1.2.
As to `CS(=O)(=O)N(CC(=O)NO)c1ccc(Oc2ccccc2)cc1`, the IC50 is 0.383 µM in data set [1], 0.147 µM in data set [2] and over 10 µM against Interstitial collagenase.
As for `Cc1ccc(Sc2ccc(N(C[C@H](O)C(=O)NO)S(C)(=O)=O)cc2)cc1`, the IC50 in data set [1] is 0.054 µM; in data set [2], 0.297 µM. The Ratio IC50 in data set [3] is 5.5.
On to `CS(=O)(=O)N(C[C@H](O)C(=O)NO)c1ccc(OCc2ccc(C(F)(F)F)cc2)cc1`, for which the results for the IC50 (in data set [1]; in [2]; against Interstitial collagenase) were 1.49 µM, 2.92 µM and over 10 µM, respectively. Further, the Ratio IC50 in [3] was 1.9.
Consider `CS(=O)(=O)N(C[C@H](O)C(=O)NO)c1ccc(Sc2ccc(F)cc2)cc1`, for which the 50% inhibitory concentration (IC50) in [1] was determined as 0.104 µM; in [2], 0.283 µM. For the same compound, the Ratio IC50 in data set [3] was 2.7.
Regarding `Cc1ccc(Oc2ccc(N(CC(C)(O)C(=O)NO)S(C)(=O)=O)cc2)cc1` (racemic), the IC50 was 0.0055 µM in data set [1], 0.02 µM in [2] and over 10 µM against Interstitial collagenase. Also, the half-life in data set [13] was 10 min; in [14], 103 min; in [10] it was 43.2 min. Further, in data set [6], the Vd stood at 1.5 L/kg. Moreover, the solubility is under 5 µg/mL in data set [7] and 28 µg/mL (≈ 71 µM) in [11]. In addition, the AUC in data set [8] was determined as 220 ng·h/mL. The compound also had a clearance in data set [9] of 41.5 mL/min/kg. In data set [12], this compound showed a Cmax of 1500 nM.
With `CS(=O)(=O)N(C[C@H](O)C(=O)NO)c1ccc(-c2ccccc2)cc1`, the inhibition came out at 87% in data set [4] and 79% in data set [5].
